Test system: MS2 coat protein
Assay: apparent Kd, MS2 coat protein; higher = weaker binding; RNA-MaP array; FMN 200 µM where present
Procedure, shortened: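 Binding was read on Illumina sequencing-chip clusters where stalled E. coli RNA polymerase had transcribed each design. A titration of SNAP-549-labelled MS2 coat protein began at 0.7 or 1.5 nM and doubled to 3 µM, once without ligand and once with constant ligand, in 100 mM Tris-HCl pH 7.5, 80 mM KCl, 4 mM MgCl2, BSA, DTT, yeast tRNA and Tween-20. The apparent Kd is the median of filtered per-cluster binding-curve fits, based on green signal normalised to red-channel RNA signal and control-cluster median Fmax.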

[1] = designed as: ON switch for flavin mononucleotide, no ligand
[2] = ligand present: flavin mononucleotide, designed as: ON switch for flavin mononucleotide
[3] = designed as: OFF switch for flavin mononucleotide, no ligand
[4] = ligand present: flavin mononucleotide, designed as: OFF switch for flavin mononucleotide

Sequence	apparent Kd [1] [nM]	apparent Kd [2] [nM]	apparent Kd [3] [nM]	apparent Kd [4] [nM]
GGAGGACAUGAGGAUCACCCAUGUGGAUGAACGCUAGGAUAUGCGUGCAGGAAGAGUGGAGCAGAAGGAGUGGGUU	28.2	23.2		
CCUCUGUGAGGAUAUCUAGAGUAGGCUGACAAUGUCAUUCAGGAGAAGGUACAUGAGGAUCACCCAUGUUCGGC			24.4	56.3
UCACGGGAUUGAGGAUAUAUUUAAAUUUUUACAAUAGAAGGCAAAUUUUUAGUUUUUUCACUUUACAUGAGGAUCACCCAUGUU			28.8	24.5
GGAGCACACAUUAACAUGAGGAUCACCCAUGUCUAAAGACAUGAGGAUAUGGAUCCGAAAAGGAUCCAGAAGGCAUGGUGCUCC	207	11.7		
CAGUACUGAGGAUAUACAUGAGGAUCACCCAUGUGUUCCAGCGAGGAAACUAGCAAAAGUAGAAGGCAGUACUG			20.4	278
CGAGUGAUAGGAUAUACACCUUUUCAGAACAUGUGGCUGUUACAUGAGGAUCACCCAUGUAGAAGGAUCAAGCG			65.8	66.3
ACCCUGUCAGGAUAUCCUGCUGUGCGGCCUCUGUAUUCAAGGGAGAAGGGACAUGAGGAUCACCCAUGUAUGAG			40.6	47.5
AUCAUGUAAGGAUAUGACUACAUAAAAAAAAAAAAAUGUAGUCAGAAGGUACAUGAGGAUCACCCAUGUACAAA			22.2	23.7
CAGGGUUCGUGAAUAAGCUAGCUUCGAGAAGGGCCACAUGAGGAUCACCCAUGUCAGCGAAAACGGCAGGAUAUCGAGGGUGAG	147	48.4		
CGAUAACAUAGUUAUCCGUAACGGACAUGAGGAUCACCCAUGUAGGAUAUGUUACUCAACGGGUAACAGAAGGACAUGAGUCUU			14.4	41.7
GUUGUGUGAGGAUAUUCCUGGCCGUGUGGCCGGUUUGGGUGGCAGAAGGUACAUGAGGAUCACCCAUGUACGGG			96.9	75.8
UCAUAAGAACAAGGAUAUCAAUAAAAUAUAAAUGCUACAUGAGGAUCACCCAUGUUUUAGCAUGGUGAGAAGGUGUAUUUACGG	67.8	42.5		
GGAUGACAUAGUCAUCAGUAACGAACAUGAGGAUCACCCAUGUAGGAUAUGCUACUCAACGAGUAGCAGAAGGACAUGUGUCUU			27.4	135
UACGGACAUGAGGAUCACCCAUGUGAGGAUAUCGGUACCGAUAGCAUAAUCUACUCGGCGAGAAGGCACAGCGU			30.7	40.1
UGGUGCUAGGGAGGAUAUGGGAAGAUACAUGAGGAUCACCCAUGUUUAAGAAUGCCGAGAGGCAACUAGAAGGCCCUAGUACCU	457	20.9		
UACGCACAGAAGUACUCCGGGUCCAGAAGGGACAUGAGGAUCACCCAUGUACCGUUGAUUGCUUGUCAGGAUAUGGACCCGGCC			6.82	26.3
UUAAAUCAUGUAGGAUAUGCAUGGCGAAGCUACGCAGAAGGACAUGAGGAUCACCCAUGUUAUAGCUACCAAGUUAGGUGGCAA			99	190
GUAGCUAUCGGAGGAUAUUCAUACCGGAUACGGACAUGAGGAUCACCCAUGUCGCGAAAGCGUUGGGAGAAGGCCGAUAGCUAC	89.2	20.4		
ACUUUACGAGGAUAUACUGUCGGGCCUCGGGCGUACAUGCGACAUGAGGAUCACCCAUGUAGAAGGCGUUUACU			33.1	119
CCGAGAUGUGCAGGAUAUCAGGAUACGGUCCGCUGAGAAGGGCACAUGAGGAUCACCCAUGUGUGCGCAUAGGUGAAAGGCUUU			285	154
AUAUAUAUAUAAGGAUAUGUAUAUCCAACAUGAGGAUCACCCAUGUUGAGGAUCACCCAUGUAAAGCAGAAGGUAUAUAUAUAU	29.1	18		
AUUUUGUCAGGAUAUGAGUAGUAGGACGAAAGUGUUAUUAUUUAGAAGGGACAUGAGGAUCACCCAUGUUUCUC			12.3	15.8
CUUUUAUUGGUCCAUUUUUUCUACAUGAGGAUCACCCAUGUGCAGGAUAUCGUGAUUAUUAUCAACGAGAAGGGCAGAUUCACG			29.8	78.4
AAUAUAAGAGCUGGUAAACUCAAAACAUGAGGAUCACCCAUGUAGGAUAUCAGCACGAUAAGUGCUGAGAAGGACAUCCAGCUC			15	16.1
UUUAAGCGAGGAUAUACAUGAGGAUCACCCAUGUCAAGUAUUCUUGACGCCGUGCUCUGUAGAAGGCGCAAUUA			65.2	522
UUGUUAUGUGUAGGAUAUGCAUAUUAUUAUUAUGCAGAAGGACAUGAGGAUCACCCAUGUAUAUUAUUAUUAUAUAUUAUAUAU			28.7	37
GGAAGGUCAGGAUAUGCGAGGGAGUGGGAAAUAGGAUGGUAGCAGAAGGGACAUGAGGAUCACCCAUGUUAGGA			31	27.3
UGUAGUUCAGGAUAUGAUGUUUAAAACAUGAGGAUCACCCAUGUAGAUCCUGAAUUAACAUCAGAAGGGAAUAUUU			17.9	46.2

Sequence	apparent Kd [1] [nM]	apparent Kd [2] [nM]	apparent Kd [3] [nM]	apparent Kd [4] [nM]
GAGUAGUUAAAAGGAUAUUGAUUAUUGUAGGAUCAAGAAGGUUUUAACAUGAGGAUCACCCAUGUAGGACUAUUCCUGUGUAUC	16.5	14.8		
UGAUCUAUGUAGAAGGCCCAUAUCUAUAUUUAGGGAGGAUAUACAUGAGGAUCACCCAUGUAUAGAGCUGGUGGACUGGUCAGC			30.7	88.6
CUCAUGUGAGGAUAUAGUGCGUCUUCUAUUAUUAUUGAGUACUAGAAGGCACAUGAGGAUCACCCAUGUAGCAC			53.4	54.3
AAAUACGUAAAGGACACAUGAGGAUCACCCAUGUUUCUGUUCAAGGAUAUGAGGUGAAUGAUCCGUCAGAAGGUGAACUUGCUU	117	624		
UUAGAAUUGCAAGGAUAUCUAAUUUAGAUAGUAAGAGAAGGUGCUUUAUAGUUACAUGAGGAUCACCCAUGUUUUUUUGUUUAU	35.1	27.3		
UUGUUAUAUGUAGGAUAUGCGUGUUAUUAUUAUGCAGAAGGACAUGAGGAUCACCCAUGUGUAUUAUUAUUAUAUAUUAUAUAU			20.3	18.1
UUUGUCUGUGUGAGGAUAUACUUGUUUGGGUUUUUGUAGAAGGCACAUGAGGAUCACCCAUGUAUUUUGUCGUG			43.6	61.6
UGUUGGAGCGAGAAGGGACGAUGGGAAGCUGUAGGCUGGCACUGUAGACAUGAGGAUCACCCAUGUCAGGAUAUUGCCGAACUA			5.83	7.71
UGAUUGGACAGAGGAUAUACGUGCUAGAGAUACUAGCAAAAUAUCCUCACAUGAGGAUCACCCAUGUAGAAGGCUGUCCAAUCU			17.3	85.1
GGAUAGGACAGAGGAUAUACGUGCUAGAGAUACUAGCAAACUUUCCUCACAUGAGGAUCACCCAUGUAGAAGGCUGUCCUAUCG			21.1	483
GCCUUAUCUGUCAGGAUAUACAAUAUUUUUUUUUUGUAGAAGGGACAUGAGGAUCACCCAUGUACAUUACAUUG			31.3	71.8
AAUAAACUCACAGGAUAUAGCAGAGGUCGCGCGAACUUACAGGCGACUAUGCUAGAAGGGUGACCACAUGAGGAUCACCCAUGU	944	162		
GCUGACGAUGUAGGAUAUCAGUAUAAUAAAUACUGAGAAGGACAUGAGGAUCACCCAUGUAACUCACGUCAGCAGAGGAAACUC			17.6	20.4
GCUUGUGAAGGAUAUACUGGCGGCGUGCGCUCGGCGCGCGCACAUGAGGAUCACCCAUGUAGAAGGUCAAACGU			14.3	13.1
GGUUCUCAAAGAGAACCAUAACGAACAUGAGGAUCACCCAUGUAGGAUAUGCUACUCAAAGAGUAGCAGAAGGACAUGUGCCUU			30.6	265
GUCGUGUUAGGAUAUGGCGGCGGCGGCGUUUGUUGUUGUUGUUAGAAGGAACAUGAGGAUCACCCAUGUAUGAC			43.4	119
UAUUGAUAAUAUCUUCACAUGAGGAUCACCCAUGUCGCUCGACAGGAUAUAUUUUAUUUGUUUAAGUAGAAGGGUCGCAGAUUU	165	142		
CGUGCUAUGUAGAAGGCAGAAAAGAUUCAGAUCUGAGGAUAUACAUGAGGAUCACCCAUGUUAUGCACCAGCACGAGAGUGCAC			6.69	7.03
GUUACAUGAGGAUCACCCAUGUAUGUGUGGGAGUAAGUGUCUUAGGAUAUCUAUUAUUGAAAUUAAGAGAAGGAAGAUUGUUGU	113	104		
CUGGUGUGAGGAUAUCAGGACACGCCCGCGGACGUGUCAAAUGAGAAGGCACAUGAGGAUCACCCAUGUGGGAC			33.4	166
CUAUGCGGAAUAGGAUAUUCAUUCAUGAGGAUAGAAGAAGGGUUACAUGAGGAUCACCCAUGUAUACACAUGAGGAUCCCUUAC			162	181
UGUUAAUAUCGAGGAUAUGUCUAGACACAUGAGGAUCACCCAUGUAUGUGUAUAGAAGGCGAUAUUAACAGCAUGUUACAUGCG	37.2	17.4		
GGUGCGUGUGUGAGGAUAUGCUGGUCCUUGGAUCAGCAGAAGGCACAUGAGGAUCACCCAUGUGGUGUCGUACC			490	24.8
GACGGAUGUAUAGGAUAUCGACUGGAAUACAGUCGAGAAGGAUACAUGAGGAUCACCCAUGUAACCGUCAAUAAUAAUAAUAAU			14	29.7
GCCAUCGCAUGAGGAUAUGGUCAGGUUUCCUGACCAGAAGGCAUGUCAUAAGACAUGAGGAUCACCCAUGUAGUUAAGAUGGCA	717	48.4		
GCACCAUUGCAAGGAUAUCCUACAGAGGGUGCAGGAGAAGGUGCAUUGGUGAGACUAUAGGACAUGAGGAUCACCCAUGUACCG	68	32.7		
AAAAGACAUGAGGAUCACCCAUGUCAAAACGUGGGAGGAUAUGUAUGGAAACCAGACUGUACAGAAGGCCUCUGUC	41.7	131		
